Measurements pooled from the literature.
Lines come from different studies, so protocols differ.
Target: Mitogen-activated protein kinase kinase kinase 6 (MAP3K6, Homo sapiens, UniProt O95382)
One construct used (O95382 1-1288): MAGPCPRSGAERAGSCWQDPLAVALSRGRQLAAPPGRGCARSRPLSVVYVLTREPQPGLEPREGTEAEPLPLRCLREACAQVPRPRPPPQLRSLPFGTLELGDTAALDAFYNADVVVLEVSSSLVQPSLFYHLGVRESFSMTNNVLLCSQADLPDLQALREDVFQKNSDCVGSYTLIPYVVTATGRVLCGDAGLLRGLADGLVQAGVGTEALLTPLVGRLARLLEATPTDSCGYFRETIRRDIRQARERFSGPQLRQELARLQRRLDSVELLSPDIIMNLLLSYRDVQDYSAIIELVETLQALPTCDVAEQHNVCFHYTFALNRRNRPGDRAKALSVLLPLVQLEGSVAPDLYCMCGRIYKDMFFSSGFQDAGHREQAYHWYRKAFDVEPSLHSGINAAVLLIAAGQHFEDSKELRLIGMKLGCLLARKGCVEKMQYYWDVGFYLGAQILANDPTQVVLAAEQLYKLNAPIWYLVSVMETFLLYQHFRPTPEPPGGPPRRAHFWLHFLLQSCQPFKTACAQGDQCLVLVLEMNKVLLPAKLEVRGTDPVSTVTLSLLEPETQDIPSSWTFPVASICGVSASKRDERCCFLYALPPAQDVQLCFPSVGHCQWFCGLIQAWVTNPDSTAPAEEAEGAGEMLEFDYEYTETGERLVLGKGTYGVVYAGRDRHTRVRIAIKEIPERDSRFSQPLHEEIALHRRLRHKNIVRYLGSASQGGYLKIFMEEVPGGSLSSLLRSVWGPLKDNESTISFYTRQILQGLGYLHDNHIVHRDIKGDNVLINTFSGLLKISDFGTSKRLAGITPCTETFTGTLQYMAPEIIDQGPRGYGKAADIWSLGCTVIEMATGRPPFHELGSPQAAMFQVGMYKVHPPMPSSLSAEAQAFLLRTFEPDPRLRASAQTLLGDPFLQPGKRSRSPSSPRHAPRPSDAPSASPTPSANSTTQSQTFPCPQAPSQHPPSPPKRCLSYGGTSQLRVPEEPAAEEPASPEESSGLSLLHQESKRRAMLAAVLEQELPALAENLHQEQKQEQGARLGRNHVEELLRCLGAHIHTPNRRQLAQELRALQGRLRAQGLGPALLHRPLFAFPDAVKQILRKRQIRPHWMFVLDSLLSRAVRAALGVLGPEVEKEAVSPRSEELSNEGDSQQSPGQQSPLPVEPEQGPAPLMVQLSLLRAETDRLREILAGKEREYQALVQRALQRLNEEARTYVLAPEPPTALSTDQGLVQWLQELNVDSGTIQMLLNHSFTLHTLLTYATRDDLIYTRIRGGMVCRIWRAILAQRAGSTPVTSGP

N[C@@H]1CCN(c2nccc(-c3cnn4ncccc34)n2)C1 has a remaining binding of 57% (binding; 1 µM).
For Cc1cc(C)c(-n2ccn3nc(-c4cccnc4)cc23)cc1NC(=O)c1cc(C#N)cc(S(F)(F)(F)(F)F)c1, the remaining binding was 100% (cell-free assay, competition with immobilised ligand; 0.1 µM).
For C[C@@H]1CCN(c2nccc(-c3cnn4ncccc34)n2)C1, the remaining binding was 55% (binding; 1 µM).
COc1ncc2cc3ccccc3nc2c1C#N gave a remaining binding of 100% (cell-free assay, competition with immobilised ligand; 5 µM).
For O=C(c1ccc(Nc2ncc(Cl)c(-c3cc4ccccc4s3)n2)cc1)N1CCC(N2CCCC2)CC1, the remaining binding was 80% (binding, competition with immobilised ligand; 1 µM).
c1cncc(-c2cccc(Nc3nccc(NC4CCCCC4)n3)c2)c1 has a remaining binding of 100% (binding, competition with immobilised ligand; 10 µM).
The remaining binding of CNC(=O)Nc1ccc2c(c1)CC[C@@]21OC(=O)N(CC(=O)N(Cc2ccc(F)cc2)[C@@H](C)C(F)(F)F)C1=O is reported as 86% (cell-free assay, competition with immobilised ligand; 1 µM).
CN(C)c1nccc(-c2cnc3ncccn23)n1 has a remaining binding of 67% (binding; 1 µM).
For O=C(NCCCN1CCOCC1)c1ccc(Nc2ncc(Cl)c(-c3ccc(Cl)s3)n2)cc1, the remaining binding was 83% (binding, competition with immobilised ligand; 1 µM).
C[C@@H](c1ccc(-n2cnc3c(N)ncnc32)cc1)N1CCc2nn(C)c(Cc3ccccc3)c2C1=O gave a remaining binding of 67% (binding, competition with immobilised ligand; 0.1 µM).
COc1ccc2cc(OCC3(C(=O)O)CN(C(=O)c4ccc(F)cc4)C3)ccc2c1 has a remaining binding of 95% (cell-free assay, competition with immobilised ligand; 1 µM).
For CNC(=O)[C@@H]1CC[C@@H](n2c(-c3ccc4cnccc4c3)nc3ccc(C(=O)NCc4cccc(C(N)=O)c4)cc32)C1, the remaining binding was 100% (binding, competition with immobilised ligand; 1 µM).
The remaining binding of F[C@@H]1CCN(c2nccc(-c3cnn4ncccc34)n2)C1 is reported as 76% (binding; 1 µM).
With O=C(NCCCN1CCOCC1)c1ccc(Nc2nccc(-c3cc4ccccc4s3)n2)cc1 the remaining binding was 98% (binding, competition with immobilised ligand; 1 µM).
For CCS(=O)(=O)c1cc2cc(C[C@@](O)(CC(C)(C)c3ccc(F)cc3C(N)=O)C(F)(F)F)[nH]c2cn1, the remaining binding was 100% (cell-free assay, competition with immobilised ligand; 1 µM).
CN(c1nccc(-c2cnn3ncccc23)n1)C1CC1 gave a remaining binding of 100% (binding; 1 µM).
CN([C@@H]1CCc2c(CC(=O)O)c3ccccc3n2C1)S(=O)(=O)c1ccc(F)cc1 gave a remaining binding of 80% (cell-free assay, competition with immobilised ligand; 1 µM).
With C=CC(=O)N1CCC(C(=O)NCC(=O)N2CCN(c3nc(-c4cnc(N)nc4C(F)F)nc(N4CCOCC4)n3)CC2)CC1 the remaining binding was 100% (binding, competition with immobilised ligand; 1 µM).
Cc1cnn2ncc(-c3ccnc(N(C)C)n3)c2c1 has a remaining binding of 81% (binding; 1 µM).
For O=C(Nc1c[nH]nc1C(=O)NC1CCNCC1)c1cc(F)cc(F)c1, the remaining binding was 84% (binding, competition with immobilised ligand; 1 µM).
CNCc1ccccc1-c1csc([C@H](C)Nc2nc(C)nc3cc(OC)c(OC)cc23)c1 gave a remaining binding of 100% (cell-free assay, competition with immobilised ligand; 1 µM).
For CN(C)c1nccc(-c2cnn3ncccc23)n1, the remaining binding was 74% (binding; 1 µM).
